Measurements: ChEMBL document CHEMBL4130442, “Design, synthesis and structure-activity relationship studies of a focused library of pyrimidine moiety with anti-proliferative and anti-metastasis activities in triple negative breast cancer” (Eur J Med Chem, 2017)

Columns and labels:
[1] = tested on: MDA-MB-231; experiment: Effect on total Akt protein level in human MDA-MB-231 cells at 10 uM incubated for 24 hrs by Western blot relative to untreated control; assay type: ADME, cell-based; details: mda-mb-231, 24 h
In short: (§1)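 MDA-MB-231 cells were exposed for 24 h. Adherent and floating cells were pooled and lysed for 1 h at 4 °C in 50 mM Hepes pH 7.4 with 1% Triton X-100, orthovanadate, NaF, EDTA, PMSF, aprotinin and leupeptin. After 12,000 rpm clearing, equal protein was run on 10-15% SDS-PAGE and blotted to PVDF. Detection used HRP-ECL, with β-actin as loading control and densitometric quantification.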

[2] = tested on: MDA-MB-231; experiment: Induction of autophagy in human MDA-MB-231 cells assessed as change in LC3-2 protein level at 10 uM incubated for 24 hrs by Western blot method relative to untreated control; assay type: functional
In short: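 MDA-MB-231 cells (ATCC; DMEM, 10% FBS, 5% CO2) were treated 24 h over a concentration series. Adherent and floating cells were pooled and lysed 1 h at 4 °C (50 mM Hepes pH 7.4, 1% Triton X-100, phosphatase/protease inhibitors). Equal protein was run on 10-15% SDS-PAGE, transferred to PVDF, probed for Beclin-1, p62 and LC3 with HRP/ECL detection, and normalised to β-actin.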

[3] = tested on: MDA-MB-231; experiment: Induction of autophagy in human MDA-MB-231 cells assessed as change in Beclin-1 protein level at 2.5 uM incubated for 24 hrs by Western blot method relative to untreated control; assay type: functional; in short: as §1
[4] = target: T1, Platelet-derived growth factor receptor beta (Homo sapiens, UniProt P09619); experiment: Inhibition of PDGFRbeta in human MDA-MB-231 cells assessed as ULK Ser317 phosphorylation level at 2.5 uM incubated for 24 hrs in presence of PDGFRbeta siRNA by Western blot relative to untreated control; assay type: cell-based
T1 sequence (P09619 whole entry): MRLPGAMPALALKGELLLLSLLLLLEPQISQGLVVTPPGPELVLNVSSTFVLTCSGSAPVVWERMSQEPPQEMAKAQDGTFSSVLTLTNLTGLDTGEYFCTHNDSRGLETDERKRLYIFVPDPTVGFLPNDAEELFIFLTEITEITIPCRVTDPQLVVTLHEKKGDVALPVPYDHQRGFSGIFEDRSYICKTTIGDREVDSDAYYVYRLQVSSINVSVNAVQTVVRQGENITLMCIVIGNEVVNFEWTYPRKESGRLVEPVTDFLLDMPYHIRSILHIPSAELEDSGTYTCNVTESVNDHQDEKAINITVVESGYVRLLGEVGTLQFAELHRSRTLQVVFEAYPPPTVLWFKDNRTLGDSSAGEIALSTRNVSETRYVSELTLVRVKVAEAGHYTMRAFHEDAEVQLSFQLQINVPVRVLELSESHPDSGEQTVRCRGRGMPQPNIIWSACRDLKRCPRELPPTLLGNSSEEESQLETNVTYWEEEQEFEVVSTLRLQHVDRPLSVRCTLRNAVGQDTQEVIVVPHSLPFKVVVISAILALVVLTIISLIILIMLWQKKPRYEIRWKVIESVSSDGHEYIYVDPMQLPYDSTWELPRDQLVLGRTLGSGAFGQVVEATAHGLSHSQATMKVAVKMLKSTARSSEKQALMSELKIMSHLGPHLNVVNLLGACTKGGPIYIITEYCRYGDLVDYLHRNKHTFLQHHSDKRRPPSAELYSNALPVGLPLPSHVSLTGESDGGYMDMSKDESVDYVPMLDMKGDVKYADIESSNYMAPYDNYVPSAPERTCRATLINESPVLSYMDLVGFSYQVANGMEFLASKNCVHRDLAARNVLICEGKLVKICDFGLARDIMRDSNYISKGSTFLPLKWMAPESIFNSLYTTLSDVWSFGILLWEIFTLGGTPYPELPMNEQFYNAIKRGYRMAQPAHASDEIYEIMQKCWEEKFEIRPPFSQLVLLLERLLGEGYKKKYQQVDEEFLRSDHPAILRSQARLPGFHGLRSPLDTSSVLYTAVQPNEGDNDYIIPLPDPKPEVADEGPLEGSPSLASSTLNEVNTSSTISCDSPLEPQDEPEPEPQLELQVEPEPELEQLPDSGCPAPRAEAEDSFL
In short: (§2)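 Cells were transfected with control or PDGFR-β siRNA, then treated with 2.5 μM compound for 24 h. PDGFR-β-AKT-ULK1 pathway phospho-proteins were assessed by western blot: lysis in Hepes pH 7.4 / Triton buffer, 10-15% SDS-PAGE, PVDF, ECL detection, β-actin as loading control.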

[5] = tested on: MDA-MB-231; experiment: Induction of autophagy in human MDA-MB-231 cells assessed as change in LC3-2 protein level at 2.5 uM incubated for 24 hrs in presence of PDGFRbeta siRNA by Western blot method relative to untreated control; assay type: functional
In short: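 Before treatment, MDA-MB-231 cells were transfected with control or PDGFR-β siRNA, then exposed to 2.5 μM compound for 24 h. Lysates of pooled adherent and floating cells were immunoblotted (10-15% SDS-PAGE, PVDF, ECL) for PDGFR-β-AKT-ULK1 autophagy signalling markers, with β-actin as loading control.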

[6] = target: T1, Platelet-derived growth factor receptor beta; experiment: Inhibition of PDGFRbeta in human MDA-MB-231 cells assessed as ULK Ser555 phosphorylation level at 2.5 uM incubated for 24 hrs in presence of PDGFRbeta siRNA by Western blot relative to untreated control; assay type: cell-based; in short: as §2
[7] = tested on: MDA-MB-231; experiment: Induction of autophagy in human MDA-MB-231 cells assessed as change in Beclin-1 protein level at 2.5 uM incubated for 24 hrs in presence of control siRNA by Western blot method relative to untreated control; assay type: functional; in short: as §1
[8] = target: T1, Platelet-derived growth factor receptor beta; experiment: Inhibition of PDGFRbeta in human MDA-MB-231 cells assessed as mTOR Ser2448 phosphorylation level at 2.5 uM incubated for 24 hrs in presence of PDGFRbeta siRNA by Western blot relative to untreated control; assay type: cell-based; in short: as §2
[9] = target: Dual specificity mitogen-activated protein kinase kinase; MEK1/2 (Homo sapiens) (UniProt P36507+Q02750); experiment: Inhibition of MEK1/2 in human MDA-MB-231 cells assessed as MEK1/2 Ser217/221 phosphorylation level at 10 uM incubated for 24 hrs in presence of PDGFRbeta siRNA by Western blot relative to untreated control; assay type: cell-based
Chain of Dual specificity mitogen-activated protein kinase kinase; MEK1/2 (Homo sapiens) (P36507 whole entry, looked up): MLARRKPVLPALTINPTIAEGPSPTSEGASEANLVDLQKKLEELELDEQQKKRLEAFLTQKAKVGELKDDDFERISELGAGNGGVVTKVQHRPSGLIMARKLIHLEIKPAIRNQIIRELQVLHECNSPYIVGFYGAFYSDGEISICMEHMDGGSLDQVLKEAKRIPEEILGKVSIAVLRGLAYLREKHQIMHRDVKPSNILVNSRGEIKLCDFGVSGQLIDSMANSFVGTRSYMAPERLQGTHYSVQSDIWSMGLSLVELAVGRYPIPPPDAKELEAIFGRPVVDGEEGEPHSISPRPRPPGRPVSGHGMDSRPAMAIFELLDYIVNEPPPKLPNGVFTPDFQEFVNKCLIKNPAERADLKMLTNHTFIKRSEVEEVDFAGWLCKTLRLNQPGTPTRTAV
Chain of Dual specificity mitogen-activated protein kinase kinase; MEK1/2 (Homo sapiens) (Q02750 whole entry, looked up): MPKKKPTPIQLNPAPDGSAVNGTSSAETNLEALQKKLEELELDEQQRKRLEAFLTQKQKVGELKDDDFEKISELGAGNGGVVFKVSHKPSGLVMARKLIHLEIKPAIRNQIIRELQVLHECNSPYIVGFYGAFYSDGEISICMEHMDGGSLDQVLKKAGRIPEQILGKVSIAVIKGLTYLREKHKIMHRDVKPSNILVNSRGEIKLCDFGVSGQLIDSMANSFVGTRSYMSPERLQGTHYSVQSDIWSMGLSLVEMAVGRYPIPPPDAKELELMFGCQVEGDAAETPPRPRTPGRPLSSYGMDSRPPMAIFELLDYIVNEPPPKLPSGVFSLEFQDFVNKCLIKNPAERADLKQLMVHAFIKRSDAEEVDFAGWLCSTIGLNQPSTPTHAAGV

[10] = tested on: MDA-MB-231; experiment: Induction of autophagy in human MDA-MB-231 cells assessed as change in Beclin-1 protein level at 2.5 uM incubated for 24 hrs in absence of PDGFRbeta siRNA by Western blot method relative to untreated control; assay type: functional; in short: as §1
[11] = tested on: MDA-MB-231; experiment: Effect on total MEK1/2 protein level in human MDA-MB-231 cells at 5 uM incubated for 24 hrs in presence of PDGFRbeta siRNA by Western blot relative to untreated control; assay type: cell-based; details: mda-mb-231, 24 h
[12] = tested on: MDA-MB-231; experiment: Effect on total c-Raf protein level in human MDA-MB-231 cells at 2.5 uM incubated for 24 hrs in presence of PDGFRbeta siRNA by Western blot relative to untreated control; assay type: cell-based; details: mda-mb-231, 24 h
[13] = tested on: MDA-MB-231; experiment: Effect on total Akt protein level in human MDA-MB-231 cells at 2.5 uM incubated for 24 hrs in presence of control siRNA by Western blot relative to untreated control; assay type: ADME, cell-based; details: mda-mb-231, 24 h; in short: as §1
[14] = target: T1, Platelet-derived growth factor receptor beta; experiment: Inhibition of PDGFRbeta in human MDA-MB-231 cells assessed as Akt Ser473 phosphorylation level at 2.5 uM incubated for 24 hrs in absence of PDGFRbeta siRNA by Western blot relative to untreated control; assay type: cell-based; in short: as §2
[15] = tested on: MDA-MB-231; experiment: Effect on total PDGFRbeta protein level in human MDA-MB-231 cells at 2.5 uM incubated for 24 hrs by Western blot relative to untreated control; assay type: ADME, cell-based; details: mda-mb-231, 24 h; in short: as §1
[16] = tested on: MDA-MB-231; experiment: Induction of autophagy in human MDA-MB-231 cells assessed as change in p62 protein level at 5 uM incubated for 24 hrs by Western blot method relative to untreated control; assay type: functional
In short: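 Cells grown in DMEM with 10% FBS under 5% CO2 and treated 24 h across a range of concentrations. Adherent and floating cells were pooled and lysed in Hepes 50 mM pH 7.4 / 1% Triton X-100 buffer with phosphatase and protease inhibitors, 4 °C for 1 h. Equal protein was run on 10-15% SDS-PAGE, blotted to PVDF, probed with Beclin-1, p62 and LC3 antibodies and detected by ECL.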

[17] = tested on: MDA-MB-231; experiment: Effect on total PDGFRbeta protein level in human MDA-MB-231 cells at 10 uM incubated for 24 hrs by Western blot relative to untreated control; assay type: ADME, cell-based; details: mda-mb-231, 24 h; in short: as §1
[18] = target: T1, Platelet-derived growth factor receptor beta; experiment: Inhibition of PDGFRbeta in human MDA-MB-231 cells assessed as C-Raf Ser338 phosphorylation level at 10 uM incubated for 24 hrs in presence of PDGFRbeta siRNA by Western blot relative to untreated control; assay type: cell-based
[19] = target: T1, Platelet-derived growth factor receptor beta; experiment: Inhibition of PDGFRbeta in human MDA-MB-231 cells assessed as PDGFRbeta Tyr740 phosphorylation level at 10 uM incubated for 24 hrs by Western blot relative to untreated control; assay type: cell-based
In short: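 Cells were treated 24 h at several concentrations. Pooled adherent and floating cells were lysed in Hepes 50 mM pH 7.4 / 1% Triton X-100 buffer with vanadate, NaF, EDTA, PMSF, aprotinin and leupeptin. Equal protein was run on 10-15% SDS-PAGE and blotted to PVDF. PDGFR-β-AKT-ULK1 pathway phospho-proteins were probed and detected by ECL, with β-actin as loading control.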

[20] = target: T1, Platelet-derived growth factor receptor beta; experiment: Inhibition of PDGFRbeta in human MDA-MB-231 cells assessed as C-Raf Ser259 phosphorylation level at 10 uM incubated for 24 hrs in presence of PDGFRbeta siRNA by Western blot relative to untreated control; assay type: cell-based

## COc1cccc(Nc2cc(N3CCN(C(=O)Nc4ccc(C(F)(F)F)cc4)CC3)ncn2)c1
[1]
  fold change (FC): 0.76
[2]
  fold change (FC): 2.7
[3]
  fold change (FC): 2.3
[4]
  fold change (FC): 3.46
[5]
  fold change (FC): 3.01
[6]
  fold change (FC): 3.69
[7]
  fold change (FC): 3.54
[8]
  fold change (FC): 0.16
[9]
  fold change (FC): 1.01
[10]
  fold change (FC): 4.02
[11]
  fold change (FC): 1.08
[12]
  fold change (FC): 0.8
[13]
  fold change (FC): 0.86
[14]
  fold change (FC): 0.48
[15]
  fold change (FC): 1.8
[16]
  fold change (FC): 0.43
[17]
  fold change (FC): 0.55
[18]
  fold change (FC): 0.66
[19]
  fold change (FC): 0.61
[20]
  fold change (FC): 0.95
